Here are results for 58 compounds from ChEMBL document CHEMBL4393692, “Thiazolidinone/thiazole based hybrids - New class of antitrypanosomal agents” (Eur J Med Chem, 2019).

The subject of the assay is Trypanosoma brucei gambiense. Kind of assay: Antitrypanosomal activity against bloodstream form of Trypanosoma brucei gambiense Feo reduction in parasite growth after 72 hrs by resazurin dye based fluorescence assay. The class given is functional, organism-based. The method in brief:
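Bloodstream parasites cultured in HMI9 with 10% FCS at 37°C under 5% CO2. Log-phase cells harvested at 3000xg, plated at 10^5 cells/ml with dilutions from 10 down to 0.625 µg/ml (DMSO stocks) for 72 h. Resazurin added at 45 µM final, fluorescence read after a further 4 h. Inhibition vs DMSO control. IC50 from dose-response curve, mean ± SD of three independent experiments.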
On the technique in general: The colour change of resazurin is a common sign of viable cells or microbes.
As to `O=C1N/C(=N/N=C/c2c(-c3ccc(Br)cc3)[nH]c3ccccc23)SC1CCO` (stereo not drawn), the IC50 (as a rule, the concentration that inhibits the measured activity by half) worked out at 3.34 µM. As to `C=CCSc1nn2c(/C=N/NC(=S)Nc3ccc(O)cc3)c(-c3ccccc3)nc2s1`, the IC50 was greater than 50 µM. With `C=CCSc1nn2c(/C=N/N=C3\SC(C)C(=O)N3c3ccc(O)cc3)c(-c3ccccc3)nc2s1` (stereo not drawn), the IC50 is greater than 20 µM.

The compound `CCc1nn2c(/C=N/N=C3/NC(=O)C(CC)S3)c(-c3ccc([N+](=O)[O-])cc3)nc2s1` (stereo not drawn) had an IC50 greater than 20 µM. With `CCOC(=O)c1s/c(=N\N=C\c2c(-c3ccccc3)nc3sc(CC)nn23)[nH]c1C` the figure was 2.7 µM; with `CCOC(=O)CSc1nn2c(/C=N/N=C3/NC(=O)C(CC)S3)c(-c3ccccc3)nc2s1` (stereo not drawn), 9.2 µM. `CC(=O)OCCC1S/C(=N\N=C\c2c(-c3ccc(Cl)cc3)[nH]c3ccccc23)N(Cc2ccco2)C1=O` (stereo not drawn) returned a 50% inhibitory concentration (IC50) of 1.59 µM. Regarding `CCc1nn2c(/C=N/N=C3\SCC(=O)N3c3ccc(O)cc3)c(-c3ccccc3)nc2s1`, the half-maximal inhibitory concentration (IC50) was 9.2 µM. For `CCc1nn2c(/C=N/N=c3\scc(-c4ccc(Br)cc4)n3-c3ccc(O)cc3)c(-c3ccc([N+](=O)[O-])cc3)nc2s1` the value was 0.594 µM; for `CC1S/C(=N\N=C\c2c(-c3ccc(Cl)cc3)[nH]c3ccccc23)N(c2ccc(O)cc2)C1=O` (stereo not drawn), 1.17 µM. For `C=CCSc1nn2c(/C=N/NC(N)=S)c(-c3ccccc3)nc2s1` the value was 6.1 µM.

In turn, `CCC1S/C(=N\N=C\c2c(-c3ccc([N+](=O)[O-])cc3)[nH]c3ccccc23)NC1=O` (stereo not drawn) displayed a 50% inhibitory concentration (IC50) of 6.2 µM. For `CCc1nn2c(/C=N/N=C3\SC(CC)C(=O)N3c3ccc(O)cc3)c(-c3ccc(Br)cc3)nc2s1` (stereo not drawn) the value was 1.5 µM; for `C=CCSc1nn2c(/C=N/N=C3\SCC(=O)N3c3ccc(O)cc3)c(-c3ccccc3)nc2s1`, greater than 20 µM; for `CC(=O)OCCC1S/C(=N\N=C\c2c(-c3ccc(Br)cc3)[nH]c3ccccc23)NC1=O` (stereo not drawn), 1.36 µM. With `CCc1nn2c(/C=N/N=C3/NC(=O)CS3)c(-c3ccccc3)nc2s1` the figure was 18 µM. With `CCOC(=O)c1sc(N/N=C/c2c(-c3ccc([N+](=O)[O-])cc3)[nH]c3ccccc23)nc1C` the figure was 0.74 µM; with `CC1S/C(=N\N=C\c2c(-c3ccc(Br)cc3)[nH]c3ccccc23)NC1=O` (stereo not drawn), 1.35 µM; with `CCc1nn2cc(-c3ccccc3)nc2s1`, greater than 40 µM.

Turning to `CCc1nn2c(/C=N/N=C3/NC(=O)C(CCOC(C)=O)S3)c(-c3ccc([N+](=O)[O-])cc3)nc2s1` (stereo not drawn), the half-maximal inhibitory concentration (IC50) came to 16.2 µM. For `CCC1S/C(=N\N=C\c2c(-c3ccc(Cl)cc3)[nH]c3ccccc23)NC1=O` (stereo not drawn) the value was 1.42 µM; for `C=CCSc1nn2c(C=O)c(-c3ccccc3)nc2s1`, 23.4 µM; for `C=CCSc1nn2c(/C=N/N=C3/NC(=O)C(CC(=O)O)S3)c(-c3ccccc3)nc2s1` (stereo not drawn), greater than 20 µM.

The compound `CCOC(=O)c1s/c(=N\N=C\c2c(-c3ccc([N+](=O)[O-])cc3)nc3sc(CC)nn23)[nH]c1C` yielded a half-inhibitory concentration (IC50) greater than 20 µM. With `CCc1nn2c(/C=N/N=c3\scc(-c4ccccc4)n3-c3ccc(O)cc3)c(-c3ccccc3)nc2s1` the figure was 3 µM; with `O=[N+]([O-])c1ccc(-c2[nH]c3ccccc3c2/C=N/Nc2nc(-c3ccccc3)cs2)cc1`, 6 µM; with `CCc1nn2c(/C=N/NC(N)=S)c(-c3ccc(Br)cc3)nc2s1`, greater than 25 µM. With `CCc1nn2c(/C=N/N=c3\scc(-c4ccc([N+](=O)[O-])cc4)n3-c3ccc(O)cc3)c(-c3ccc([N+](=O)[O-])cc3)nc2s1` the figure was 2.6 µM. With `C=CCSc1nn2cc(-c3ccccc3)nc2s1` the figure was 27.2 µM. `CCc1nn2c(/C=N/NC(N)=S)c(-c3ccccc3)nc2s1` registered an IC50 of 20.9 µM.

`CCc1nn2c(/C=N/NC(=S)Nc3ccc(O)cc3)c(-c3ccc([N+](=O)[O-])cc3)nc2s1` yielded an IC50 of 14.8 µM. For `CCOC(=O)c1s/c(=N\N=C\c2c(-c3ccc(Br)cc3)nc3sc(CC)nn23)n(-c2ccc(O)cc2)c1C` the value was 1 µM; for `CCc1nn2c(/C=N/N=C3/NC(=O)C(CC)S3)c(-c3ccc(Br)cc3)nc2s1` (stereo not drawn), 13.8 µM; for `CCc1nn2c(/C=N/N=C3/NC(=O)C(CCOC(C)=O)S3)c(-c3ccc(Br)cc3)nc2s1` (stereo not drawn), 3.2 µM. For `CCOC(=O)c1s/c(=N\N=C\c2c(-c3ccc(Br)cc3)nc3sc(CC)nn23)[nH]c1C` the value was 7.4 µM; for `C=CCSc1nn2c(/C=N/N=C3/NC(=O)C(CC)S3)c(-c3ccccc3)nc2s1` (stereo not drawn), 20.6 µM; for `CCc1nn2c(/C=N/N=c3/[nH]c(-c4ccc([N+](=O)[O-])cc4)cs3)c(-c3ccc([N+](=O)[O-])cc3)nc2s1`, 4.4 µM. Turning to `CCc1nn2c(/C=N/N=C3/NC(=O)C(CC)S3)c(-c3ccccc3)nc2s1` (stereo not drawn), inhibition was half-maximal at 3.7 µM (IC50). For `CCc1nn2c(/C=N/NC(N)=S)c(-c3ccc([N+](=O)[O-])cc3)nc2s1` the value was greater than 25 µM; for `CCOC(=O)CSc1nn2c(/C=N/N=C3/NC(=O)C(C)S3)c(-c3ccccc3)nc2s1` (stereo not drawn), 3.9 µM. In the case of `CC1S/C(=N\N=C\c2c(-c3ccc([N+](=O)[O-])cc3)[nH]c3ccccc23)NC1=O` (stereo not drawn), inhibition was half-maximal at 4.7 µM (IC50). Compound `Clc1ccc(-c2[nH]c3ccccc3c2/C=N/Nc2nc(-c3ccc(Br)cc3)cs2)cc1` returned an IC50 of 1.52 µM. With `CCc1nn2c(/C=N/N=c3/[nH]c(-c4ccc([N+](=O)[O-])cc4)cs3)c(-c3ccccc3)nc2s1` the figure was 10.3 µM. For the compound `CCc1nn2c(/C=N/NC(=S)Nc3ccc(O)cc3)c(-c3ccccc3)nc2s1`, the half-inhibitory concentration (IC50) is 2.6 µM. For `CCOC(=O)CSc1nn2cc(-c3ccccc3)nc2s1` the value was greater than 30 µM; for `CCc1nn2c(/C=N/N=C3/NC(=O)C(CCOC(C)=O)S3)c(-c3ccccc3)nc2s1` (stereo not drawn), 11.8 µM; for `CCc1nn2c(/C=N/N=C3\SC(C)C(=O)N3c3ccc(O)cc3)c(-c3ccccc3)nc2s1` (stereo not drawn), 4.8 µM.

The compound `CCc1nn2c(/C=N/N=C3\SC(CCOC(C)=O)C(=O)N3c3ccc(O)cc3)c(-c3ccccc3)nc2s1` (stereo not drawn) registered a half-inhibitory concentration (IC50) of 2.7 µM.

As to `CCc1nn2c(/C=N/N=C3/NC(=O)C(C)S3)c(-c3ccc(Br)cc3)nc2s1` (stereo not drawn), the half-maximal inhibitory concentration (IC50) came out at 9.5 µM. For `CCC1S/C(=N\N=C\c2c(-c3ccc(Br)cc3)[nH]c3ccccc23)NC1=O` (stereo not drawn) the value was 1.5 µM; for `CCc1nn2c(/C=N/N=C3\SC(CCOC(C)=O)C(=O)N3c3ccc(O)cc3)c(-c3ccc([N+](=O)[O-])cc3)nc2s1` (stereo not drawn), 11.1 µM; for `CCc1nn2c(/C=N/NC(=S)Nc3ccc(O)cc3)c(-c3ccc(Br)cc3)nc2s1`, 1.5 µM. For `CCc1nn2c(/C=N/N=C3\SC(C)C(=O)N3c3ccc(O)cc3)c(-c3ccc(Br)cc3)nc2s1` (stereo not drawn) the value was 1.5 µM; for `C=CCSc1nn2c(/C=N/N=C3\SC(CCOC(C)=O)C(=O)N3c3ccc(O)cc3)c(-c3ccccc3)nc2s1` (stereo not drawn), 1 µM. With `CC1S/C(=N\N=C\c2c(-c3ccc(Cl)cc3)[nH]c3ccccc23)N(Cc2ccco2)C1=O` (stereo not drawn) the figure was 1.71 µM; with `CC(=O)OCCC1S/C(=N\N=C\c2c(-c3ccc(Cl)cc3)[nH]c3ccccc23)NC1=O` (stereo not drawn), 1.34 µM. On to `O=[N+]([O-])c1ccc(-c2[nH]c3ccccc3c2/C=N/N=c2\scc(-c3ccc([N+](=O)[O-])cc3)n2-c2ccc(O)cc2)cc1`, for which half-maximal inhibition (IC50) required 1.5 µM.

`CCc1nn2c(/C=N/N=C3\SC(CC)C(=O)N3c3ccc(O)cc3)c(-c3ccccc3)nc2s1` (stereo not drawn): the IC50 is greater than 20 µM.
